Calls of active or inactive are those of the source.
Assays:
Assay type in all cases: functional, cell-based
CWR22R [1] = experiment: Inhibition of TMPRSS2 mRNA expression in human 22Rv1 cells at 10 uM pre-incubated for 2 hrs before pregnenolone stimulation for 24 hrs by RT-qPCR analysis
Outline: (§1)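 22Rv1 cells pretreated 2 h with test agents, then stimulated 24 h with 20 nM pregnenolone; AR, TMPRSS2 and PSA mRNA measured by RT-qPCR, given as ratio to pregnenolone-free control.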

CWR22R [2] = experiment: Induction of apoptosis in human 22Rv1 cells assessed as increase in cleaved caspase-3 level at 50 uM pre-incubated for 2 hrs before addition of pregnenolone for 24 hrs by Western blot analysis
Outline: (§2)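 Apoptotic markers in 22Rv1: 2 h pretreatment with or without 10 μM inhibitor and/or 50 μM enzalutamide, then 24 h 20 nM pregnenolone; Bax/Bcl-2 ratio as percent of control; cleaved caspase-3 also by immunofluorescence with DAPI.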

CWR22R [3] = experiment: Induction of apoptosis in human 22Rv1 cells assessed as effect on cleaved caspase-3 protein expression level at 50 uM pre-incubated for 2 hrs before addition of pregnenolone for 24 hrs by Western blot analysis; outline: as §2
CWR22R [4] = experiment: Induction of cell death in human 22Rv1 cells 50 uM pre-incubated for 2 hrs before addition of pregnenolone for 24 hrs
CWR22R [5] = experiment: Inhibition of PSA mRNA expression in human 22Rv1 cells at 10 uM pre-incubated for 2 hrs before pregnenolone stimulation for 24 hrs by RT-qPCR analysis; outline: as §1
CWR22R [6] = experiment: Induction of apoptosis in human 22Rv1 cells assessed as effect on cleaved PARP protein expression level at 50 uM pre-incubated for 2 hrs before addition of pregnenolone for 24 hrs by Western blot analysis; outline: as §2
CWR22R [7] = experiment: Inhibition of AR mRNA expression in human 22Rv1 cells at 10 uM pre-incubated for 2 hrs before pregnenolone stimulation for 24 hrs by RT-qPCR analysis; outline: as §1
CWR22R [8] = experiment: Induction of apoptosis in human 22Rv1 cells assessed as effect on Bax protein expression level at 50 uM pre-incubated for 2 hrs before addition of pregnenolone for 24 hrs by Western blot analysis; outline: as §2
CWR22R [9] = experiment: Inhibition of pregnenolone-induced cell proliferation of human 22Rv1 cells at 10 uM pre-incubated for 2 hrs before pregnenolone stimulation for 72 hrs by alamar blue assay
Outline: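 22Rv1 cells (AKR1C3- and AR-expressing) pretreated 2 h with agents, then cultured 72 h with 20 nM pregnenolone; viable cell number given as percent of pregnenolone-free control.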

CWR22R [10] = experiment: Induction of ROS generation in human 22Rv1 cells at 50 uM by DCFH-DA dye based flow cytometric analysis
Outline: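 22Rv1 cells exposed 3 h to 10 μM inhibitor and/or abiraterone, or 50 μM enzalutamide; intracellular ROS by flow cytometry as DCF-positive cells, percent of vehicle control.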

CNC(=O)c1ccc(N2C(=S)N(c3ccc(C#N)c(C(F)(F)F)c3)C(=O)C2(C)C)cc1F
active: inhibition (CWR22R [1]) | Activity (CWR22R [2]) | Activity (CWR22R [3]) | Activity (CWR22R [4]) | inhibition (CWR22R [5]) | Activity (CWR22R [6]) | inhibition (CWR22R [7]) | Activity (CWR22R [8]) | inhibition (CWR22R [9]) | Activity (CWR22R [10])

From ChEMBL document CHEMBL4619820, “Development of Novel AKR1C3 Inhibitors as New Potential Treatment for Castration-Resistant Prostate Cancer” (J Med Chem, 2020)
